Glyco luc inh – increase of ERlucT glycosylation luciferase signal, primary screen, N-linked glycosylation inhibitor project, D54 ERlucT cells, luminescence, set 2. reporter increase, % at 12.5 µM. hit rate 0.23% among 360,000. D54 ERlucT glycosylation luciferase reporter, 24 h; percent of 100 nM tunicamycin response;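 active = mean luciferase reporter signal, scaled so untreated is 0 and the glycosylation-blocking control 100, at or above a set limit in every replicate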;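 note: luciferase carries N-glycosylation sites so blocking glycosylation raises the light; 0% = median of neutral control wells and 100% = median of 100 nM tunicamycin wells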
FN deposition inh – inhibitors of fibronectin matrix deposition, primary screen, AH1F cells, Alexa488-fibronectin fluorescence, plate reader; AH1F fibroblasts, overnight; inhibition, % at 12.6 µM; hit rate 0.086% among 350,000; AID 743247, 2014;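 active = mean inhibition across replicates of 30% or more, regardless of how many single replicates reach that level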;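 note: positive control wells lacked labelled fibronectin entirely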
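Test system: AH1F fibroblast monolayer depositing Alexa488-labelled fibronectin into matrix. Input: 10000 cells per well. Technique: fluorescence, ex 485 nm, em 525 nm. Buffer or medium: DMEM plus 2% serum, read in PBS. Timing: 1 h cell adhesion before compound, then overnight fibronectin incubation. Compound: single dose, pinned. Read-out basis: inhibition from reduced deposited-fibronectin fluorescence.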
RAD52 anneal inh – RAD52 DNA annealing inhibitors, primary screen, biochemical, FRET, single point, set 2; DNA repair protein RAD52 homolog (Homo sapiens), P43351; recombinant RAD52 DNA annealing, FRET fluorescence; inhibition, % at 18.7 µM; hit rate 0.46% among 360,000;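 active = every replicate showing at least 50% inhibition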
MLL AF4-AF9 inh – inhibitors of AF4 peptide binding to AF9, primary screen, biochemical, AlphaScreen, biotin-AF4 peptide, FLAG-AF9, single point; Protein AF-9 (Homo sapiens), P42568; hit rate 0.47% among 350,000; inhibition, % at 10 µM;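 active = every replicate reaching a set inhibition limit, whatever the replicate mean, cut at about 25% in these data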;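 note: 0% = plate neutral control median and 100% = total signal loss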
Target sequence (P42568 whole entry, looked up): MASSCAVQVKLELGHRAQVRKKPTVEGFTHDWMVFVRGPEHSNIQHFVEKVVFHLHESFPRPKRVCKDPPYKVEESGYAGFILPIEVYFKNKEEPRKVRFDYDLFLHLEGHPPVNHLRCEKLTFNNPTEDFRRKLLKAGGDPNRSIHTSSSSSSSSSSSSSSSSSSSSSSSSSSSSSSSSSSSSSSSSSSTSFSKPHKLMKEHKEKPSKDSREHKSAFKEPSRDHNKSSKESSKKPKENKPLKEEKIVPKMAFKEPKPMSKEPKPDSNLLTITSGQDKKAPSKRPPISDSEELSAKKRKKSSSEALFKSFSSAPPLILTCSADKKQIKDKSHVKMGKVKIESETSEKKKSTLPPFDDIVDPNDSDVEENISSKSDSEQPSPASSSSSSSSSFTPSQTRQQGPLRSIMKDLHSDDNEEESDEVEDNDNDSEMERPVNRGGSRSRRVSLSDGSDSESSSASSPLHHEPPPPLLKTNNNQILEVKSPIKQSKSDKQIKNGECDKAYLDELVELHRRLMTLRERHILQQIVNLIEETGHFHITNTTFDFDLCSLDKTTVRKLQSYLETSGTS
RAD54 inh – inhibitors of human RAD54 branch migration, primary screen, biochemical, fluorescence, single point; inhibition, % at 10.4 µM; DNA repair and recombination protein RAD54-like (Homo sapiens), Q92698; RAD54 Holliday junction branch migration, FAM/BHQ fluorescence; hit rate 0.14% among 360,000;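 active = mean normalized replicate activity at least 40 and at least half of replicates scoring 40 or more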;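 note: 0% = median of neutral control wells and 100% = median of positive control wells; inhibitors cause a drop in the FAM fluorescence signal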
DNA binder FP – DNA-binding compounds via dye displacement, dose response, artefact control for RAD52 inhibitor project, biochemical, fluorescence polarization, cherry-pick | AID 652128, 2013 | AC50, µM | Salmon sperm DNA/acridine orange FP displacement | shares compounds with RAD52 anneal inh | hit rate 8% among 1,000;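 active = fitted half-maximal concentration for signal loss at or below twice the highest dose tested, in every separate run, actives reach about 64 µM in these data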
Active calls of the source: *; i = inactive; ? = inconclusive; nt = not tested or not shown. In the library only some 0.92% were active in any assay of this set; here they are far more common.

SMILES	Glyco luc inh	FN deposition inh	RAD52 anneal inh	MLL AF4-AF9 inh	RAD54 inh	DNA binder FP
O=C(NCCCN1CCCC1)c1ccc2c(c1)N(Cc1cccc(Cl)c1)C(=O)c1ccccc1S2=O (centres undefined)	-8	-5	67*	7	4	i
CCCCCCCCCCCCCCCC[N+](C)(C)CC	-15	16	81*	0	51*	?
CCOC(=O)c1c(-c2ccccc2)oc2ccc(OCC(O)CNCCN(C)C)cc12 (centres undefined)	-6	8	83*	34*	38	i
NCC12CC3CC(C1)CC(c1ccc(Br)cc1)(C3)C2	-3	-1	57*	8	9	i
O=C(NCC1CC1)[C@H]1[C@H](CO)[C@H]2Cn3c(cccc3=O)[C@@H]1N2C(=O)c1ccc(F)cc1	nt	nt	3	-2	0	nt
COC(=O)C1=C(C)N(Cc2ccc(C(F)(F)F)cc2)C(=NCc2ccc(C(F)(F)F)cc2)NC1c1ccccc1 (centres undefined)	nt	-3	59*	nt	nt	i
C[C@H](CO)N1C[C@H](C)[C@@H](CN(C)Cc2cccnc2)Oc2ncc(C#CC3CCCCC3)cc2C1=O	nt	nt	12	11	-14	nt
CN(C)CCCNC(=O)C[C@@H]1CC[C@H]2[C@@H](COc3ccc(NC(=O)NC4CCCC4)cc3C(=O)N2C)O1	nt	3	4	-1	8	nt
OC1CC2CCC(C1)N2CCCN1c2ccccc2Sc2ccc(Cl)cc21 (centres undefined)	-7	7	91*	19	18	i
NC(=O)CC(NC(=O)Cc1ccc(Cl)cc1)c1ccc(NCCc2ccccc2F)c([N+](=O)[O-])c1 (centres undefined)	0	-2	-10	-2	-3	nt
NC(N)=Nc1cc2ccccc2c2ccccc12	nt	2	56*	5	nt	i
CCn1c(C)nc2cc(N)ccc21	-1	10	93*	9	nt	i
O=C(N/N=C/c1cccc([N+](=O)[O-])c1)c1cc[n+](CCO)cc1	-1	-11	82*	7	18	i
CN(C)CCNC(=O)c1cccc2nc3cccc(F)c3nc12	-5	-5	97*	-2	nt	18µM*
CCN(CC)CCNC(=O)c1nn(-c2ccc(Cl)cc2)c2c1CCc1cc(OC)ccc1-2	2	-16	66*	23	nt	i
CCOC(=O)c1c(CNc2ccncc2)n(C)c2cc(Br)c(O)cc12	4	-19	64*	2	nt	i
C[C@@H]1CCCCO[C@H](CN(C)S(C)(=O)=O)[C@@H](C)CN([C@@H](C)CO)C(=O)c2cc(NS(=O)(=O)c3ccccc3)ccc2O1	nt	nt	2	0	-7	nt
COc1ccc2nc(NCCNC(=S)NCCCN3CCOCC3)c(C#N)cc2c1	5	nt	70*	-5	nt	i
C(#Cc1ccccc1)C[N+]1(CC#Cc2ccccc2)CCCC1	2	4	-1	2	4	nt
CCOc1cccc2sc(N(CCCN(C)C)C(=O)c3ccc(S(=O)(=O)N4CCc5ccccc5C4)cc3)nc12	-3	nt	55*	0	11	i
C[C@@H]1CN([C@H](C)CO)S(=O)(=O)c2ccc(-c3ccccc3F)cc2O[C@H]1CN(C)Cc1ccncc1	nt	4	14	10	-8	nt
O=C(CCN1C(=O)C2CC=CCC2C1=O)Nc1cccc(S(=O)(=O)N2CCCCC2)c1 (centres undefined)	-2	3	-8	2	5	nt
COc1cc(/C=N/NS(=O)(=O)c2ccc(C)c([N+](=O)[O-])c2)cc([N+](=O)[O-])c1O	2	10	-28	-21	-8	nt
CCOC(=O)N1CCN(C(=S)Nc2ccc3nc(N4CCN(CC)CC4)cc(C)c3c2)CC1	-4	-12	54*	14	37	i
COCC(=O)Nc1ccc2c(c1)OC[C@H](C)N(Cc1cccnc1)C[C@H](C)[C@H](OC)CN(C)C2=O	nt	-1	6	-3	2	nt
SMILES	Glyco luc inh	FN deposition inh	RAD52 anneal inh	MLL AF4-AF9 inh	RAD54 inh	DNA binder FP
CCCN(CCC)CCCNC(=S)Nc1ccc2nc(N3CCN(CC)CC3)cc(C)c2c1	-2	-2	97*	18	nt	i
Cc1ccc(-n2cccn2)c([C@@H]2C[C@H]3CN(C)C(=O)[C@]34CCCN24)c1	1	-2	-19	0	nt	nt
C[C@@H]1ON(C)[C@H]2C[C@H]3c4cc(-c5cc6ccccc6o5)ccc4CCN3C[C@@H]12	nt	-4	68*	nt	nt	i
COc1ccc2c(c1)OC[C@H]1[C@@H]2N2C(=O)[C@@H](C)NC(=O)[C@@]2(C)[C@H]1c1ccccc1	0	3	3	-1	2	nt
COc1ccc2c3c(n(C)c2c1)[C@@H](CO)N(C(=O)C1CC1)CC31CCN(Cc2cccc(F)c2)CC1	nt	-1	20	?	nt	nt
COc1ccc(NC(=O)Nc2ccc3c(c2)CC(=O)N([C@H](C)CO)C[C@@H](C)[C@@H](CN(C)C(=O)Nc2ccc(F)cc2)O3)cc1	nt	nt	17	-3	2	nt
CN1CCN(C2Cc3ccccc3Sc3ccc(Cl)cc32)CC1 (centres undefined)	-1	1	54*	8	12	i
CN1CCN(C2Cc3cc(F)ccc3Sc3ccc(Cl)cc32)CC1 (centres undefined)	1	0	39	12	16	nt
CCN(CC)CCN1CCn2c3c(c4cc(C)ccc42)CCCC31 (centres undefined)	3	-1	63*	27*	nt	i
Cc1cc(C)nc(/N=C(\N)Nc2ccc(OCc3ccccc3)cc2)n1	48*	-1	55*	12	nt	i
COCC(=O)Nc1ccc2c(c1)OC[C@@H](C)N(Cc1ccncc1)C[C@H](C)[C@@H](OC)CN(C)C2=O	nt	-15	-4	-2	0	nt
CCCNC(=O)N1CC2(CN(Cc3cccc(OC)c3)C2)c2c(n(C)c3cc(OC)ccc23)[C@H]1CO	nt	nt	4	?	nt	nt
NC(N)=NN=Cc1ccnc2ccccc12	3	2	35	5	nt	nt
CN(C)CCN(C(=O)c1ccc2c(c1)CCCC2)c1nc2cc3c(cc2s1)OCCO3	-4	4	72*	37*	4	i
O=C(/C=C/c1cn(-c2ccccc2)nc1-c1cccnc1)N1CCCC1	3	3	-8	2	nt	nt

Source: PubChem BioAssay
